Source: PubChem BioAssay
Most compounds without a hit are left out; they make up all but 5.8% or so of the library.
Pf Dd2 inh = P. falciparum Dd2 growth inhibitors, primary screen, SYBR Green fluorescence, single dose replicates; 72 h; active compounds read low; activity change, % at 10 µM; 2.3% of 94,000 active; AID 1159554, 2015; in the data active means activity change below about -80%; inconclusive means no clear call, values can overlap the other calls
KDM4C inh = inhibitors of GASC-1 (KDM4C) histone demethylase, primary screen, biochemical, single concentration HTS; GST-KDM4C 2-372, H3K9me3 peptide, LANCE TR-FRET; AID 720574, 2013; inhibition, % at 12.5 µM; 0.15% of 96,000 active; Lysine-specific demethylase 4C (Homo sapiens), Q9H3R0;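 active means mean replicate inhibition above about 25%, with at least 55% of replicates also reaching it, limit read from the data, passing the limit was not always enough; inconclusive means only one of those two conditions met; inactive means neither condition met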
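Material: GST-tagged GASC-1 (JMJD2C) catalytic fragment, aa 2-372 / Quantity: enzyme final amount 10 nM / Medium: HEPES buffer, pH 7.5, plus ascorbate / Doses: one test concentration per compound / Incubation: 30 min reaction, 60 min detection, RT / Measured by: LANCE TR-FRET / Read-out: inhibition from TR-FRET ratio decrease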
IDH1 R132H inh = inhibitors of IDH1 R132H reductase, primary screen, biochemical, plate reader, single point. Isocitrate dehydrogenase [NADP] cytoplasmic (Homo sapiens), O75874. diaphorase/resazurin fluorescence, 60 min. inhibition, % at 10 µM. 0.18% of 70,000 active; in the data active means inhibition above about 34%; inconclusive means no clear call, values can overlap the other calls; inactive means below about 11%;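 further: 0% = DMSO and 100% = no enzyme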
Target sequence (O75874 whole entry R132H): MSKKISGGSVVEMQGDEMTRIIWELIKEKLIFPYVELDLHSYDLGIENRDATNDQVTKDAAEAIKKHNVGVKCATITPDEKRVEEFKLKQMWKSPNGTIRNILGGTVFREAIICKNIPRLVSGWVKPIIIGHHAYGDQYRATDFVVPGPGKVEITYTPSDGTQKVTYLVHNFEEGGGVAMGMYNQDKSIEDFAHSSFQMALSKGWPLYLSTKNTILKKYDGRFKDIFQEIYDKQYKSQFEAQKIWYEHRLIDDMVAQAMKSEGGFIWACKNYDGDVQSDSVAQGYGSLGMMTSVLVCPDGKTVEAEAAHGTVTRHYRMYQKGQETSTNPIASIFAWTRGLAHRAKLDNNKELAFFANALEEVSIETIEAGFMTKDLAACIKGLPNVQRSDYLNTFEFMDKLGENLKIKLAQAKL
T cruzi growth-1 = T. cruzi intracellular proliferation inhibitors, primary screen, cell-based, beta-gal Tulahuen parasites, NIH3T3 host, luminescence; T. cruzi beta-gal in NIH3T3, GalScreen luminescence, 90 h; inhibition, % at 8.34 µM; 5.9% of 77,000 active; AID 624255, 2012;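 active means mean inhibition above about 93%, with at least 55% of replicates each passing it, limit read from the data, passing the limit was not always enough; inconclusive means only one of those two conditions holds; inactive means neither condition holds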
T cruzi growth-2 = T. cruzi intracellular proliferation inhibitors, confirmation, cell-based, NIH3T3 host, beta-gal parasite, luminescence, cherry-pick | inhibition, % at 8.35 µM | 72% of 5,600 active | shares compounds with T cruzi growth-1 | T. cruzi beta-gal in NIH3T3, GalScreen luminescence, 90 h;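 active means mean replicate inhibition above about 95% and at least 55% of replicates individually reaching it, limit read from the data; inconclusive means only one of the two criteria is met; inactive means neither criterion is met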
T cruzi growth-3 = inhibitors of intracellular T. cruzi replication, confirmation, NIH3T3 host cells, beta-gal parasites, cherry-pick, set 2; 21% of 5,600 active; inhibition, % at 2.09 µM; shares compounds with T cruzi growth-1; T. cruzi beta-gal in NIH3T3, GalScreen luminescence, 90 h;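 active means mean inhibition above about 95%, with at least 55% of replicates also reaching it, limit read from the data; inconclusive means meets just one of the two conditions; inactive means meets neither condition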;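 further: plate controls were neutral control median for no effect and positive control median for full effect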
NIH3T3 tox = cytotoxicity in mouse NIH/3T3 fibroblasts, confirmation, cytotoxicity control for T. cruzi proliferation inhibitor project, cell-based, cherry-pick, single point; shares compounds with T cruzi growth-1; NIH/3T3 viability, CellTiter-Glo ATP luminescence, 90 h; cytotoxicity (signal decrease), % at 8.35 µM; 14% of 5,600 active; AID 651742, 2012;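 active means mean signal decrease across replicates above about 35% based on untreated-well scatter, with enough replicates individually passing, limit read from the data; inconclusive means no rule stated though some were filed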;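 further: 0% = median of neutral control wells and 100% = median of positive control wells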
NIH3T3 tox 2 = NIH/3T3 fibroblast cytotoxicity, confirmation, cytotoxicity control, cell-based, cherry-pick, single point, set 2; shares compounds with T cruzi growth-1; inhibition, % at 24.9 µM; NIH/3T3 viability, CellTiter-Glo ATP luminescence, 90 h; 56% of 5,600 active;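 active means mean loss of cell viability signal at or above a set limit, and enough replicates individually reaching it; inconclusive means meets only the mean limit or only the replicate share; inactive means meets neither condition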;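 further: 0% = median of neutral control wells and 100% = median of positive control wells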
* hit, by the source's call; u = inconclusive; x = not tested or not shown.

SMILES	Pf Dd2 inh	KDM4C inh	IDH1 R132H inh	T cruzi growth-1	T cruzi growth-2	T cruzi growth-3	NIH3T3 tox	NIH3T3 tox 2
C[C@H]1CN([C@@H](C)CO)C(=O)c2cc(C3=CCCCC3)cnc2O[C@@H]1CN(C)Cc1cccnc1	1	0	0	2	x	x	x	x
O=C(Nc1cc(F)ccc1F)N1CCCCN2[C@H](CO)[C@H](c3ccc(-c4ccncc4)cc3)[C@H]2C1	-19	-1	x	101*	111*	80	7	19
COCC#Cc1ccc2c(c1)O[C@H](CN(C)S(=O)(=O)c1cccc(F)c1)[C@H](C)CN([C@H](C)CO)S2(=O)=O	-82*	5	-1	107*	93	74	30	63*
CCCC#Cc1ccc2c(c1)O[C@@H](CN(C)C(=O)NCCC)[C@@H](C)CN([C@@H](C)CO)S2(=O)=O	-40	0	0	-51	x	x	x	x
C[C@@H]1CCCCO[C@H](CN(C)S(=O)(=O)c2ccc(F)cc2)[C@H](C)CN([C@@H](C)CO)C(=O)c2cc(NC(=O)c3ccccc3)ccc2O1	-54	-1	x	x	x	x	x	x
O=C(C[C@H]1CC[C@H]2[C@@H](COC[C@H](O)CN2Cc2ccc(Oc3ccccc3)cc2)O1)Nc1nccs1	-52	3	x	191*	103*	54	3	20
COc1ccc(-c2cnc3c(c2)C(=O)N([C@@H](C)CO)C[C@H](C)[C@@H](CN(C)Cc2ccccc2)O3)cc1	-16	1	0	83	x	x	x	x
C[C@@H]1CCCCO[C@@H](CN(C)S(=O)(=O)c2ccc(Cl)cc2)[C@H](C)CN([C@@H](C)CO)C(=O)c2cc(NC(=O)Nc3ccc4c(c3)OCO4)ccc2O1	-65	0	2	103*	110*	80	-2	-11
C[C@@H]1CCCCO[C@@H](CN(C)C(=O)c2ccccc2)[C@H](C)CN([C@@H](C)CO)C(=O)c2cc(NC(=O)c3ccncc3)ccc2O1	6	0	x	14	x	x	x	x
C[C@@H]1CN([C@H](C)CO)S(=O)(=O)c2ccc(-c3cccc(C#N)c3)cc2O[C@@H]1CN(C)C(=O)c1ccc(F)cc1	-14	2	1	101*	102*	83	u	88*
O=C(CSc1nc(Nc2ccccc2)nc(Nc2ccccc2)n1)N1CCN(c2ccccc2)CC1	x	x	0	x	x	x	x	x
C[C@@H]1CN([C@H](C)CO)S(=O)(=O)c2ccc(C3=CCCC3)cc2O[C@H]1CN(C)Cc1ccncc1	-65	-1	2	115*	98*	104*	68*	76*
COC(=O)c1sccc1-c1ccc(-c2ccn(C(=O)c3ccc(Cl)cc3)n2)o1	x	x	-1	x	x	x	x	x
C[C@H](CO)N1C[C@H](C)[C@H](CN(C)Cc2ccc(Oc3ccccc3)cc2)Oc2ccc(NS(=O)(=O)c3ccc(Cl)cc3)cc2C1=O	-6	1	x	u	107*	64	0	104*
COc1ccccc1S(=O)(=O)N1CC[C@@H]2[C@@H](CO)N(C)c3ccc(-c4cccc(C#N)c4)cc3[C@@H]21	-7	2	x	97*	106*	72	15	19
CO[C@H]1CN(C)C(=O)c2cc(NC(=O)c3ccno3)ccc2OC[C@H](C)N(S(C)(=O)=O)C[C@H]1C	1	0	0	-2	x	x	x	x
O=C(CSc1ncnc2sc3c(c12)CCCCC3)Nc1ccc2c(c1)OCCO2	x	x	0	x	x	x	x	x
C[C@@H]1CN([C@H](C)CO)C(=O)c2cc(NC(=O)NC3CCCCC3)ccc2O[C@@H](C)CCCCO[C@@H]1CN(C)Cc1ccccc1	-47	0	3	113*	108*	54	-13	31*
Cc1noc(C)c1NC(=O)N(C)C[C@@H]1OCCCC[C@H](C)Oc2ccc(NC(=O)Nc3ccc4c(c3)OCO4)cc2C(=O)N([C@H](C)CO)C[C@@H]1C	8	-1	x	19	x	x	x	x
CO[C@@H]1CN(C)C(=O)c2cc(NC(=O)Nc3cccc(Cl)c3)ccc2OC[C@@H](C)NC[C@H]1C	-23	-1	0	-13	x	x	x	x
CCCC#Cc1ccc([C@H]2[C@@H](CO)N3CCCCN(Cc4cccnc4)C[C@@H]23)cc1	-57	1	x	110*	101*	83	43*	78*
CCN1[C@@H]2c3ccc(-c4ccccc4OC)c(=O)n3C[C@@H]2[C@@H](CO)[C@@H]1C(=O)Nc1nccs1	6	1	x	87	x	x	x	x
COc1ccc(NC(=O)Nc2ccc3c(c2)C(=O)N([C@H](C)CO)C[C@@H](C)[C@H](CN(C)C(=O)NC2CCCCC2)OCCCC[C@@H](C)O3)cc1	-54	1	x	100*	107*	68	-24	-28
O=C(NCc1ccc(F)cc1)[C@H]1[C@H](CO)[C@H]2Cn3c(cccc3=O)[C@@H]1N2Cc1cccnc1	11	-1	x	99*	89	-13	-3	-11
CNC[C@H]1Oc2cc(C#CC3(O)CCCC3)ccc2S(=O)(=O)N([C@H](C)CO)C[C@H]1C	-5	-1	3	-8	x	x	x	x
Cc1cc(C(=O)Nc2cccc3c2O[C@@H](CN(C)Cc2ccccc2)[C@@H](C)CN([C@H](C)CO)C3=O)n(C)n1	10	2	1	26	x	x	x	x
O=C(C[C@H]1CC[C@H]2[C@@H](COC[C@@H](O)CN2Cc2ccc3c(c2)OCO3)O1)Nc1ccc(-c2ccccc2)cc1	-40	4	x	113*	99*	85	31	69*
COCC(=O)N1CC2(C1)CN(C(=O)CN1CCOCC1)[C@@H](CO)c1c2c2ccc(OC)cc2n1C	-80	-1	x	x	x	x	x	x
CCCC#Cc1ccc2c(c1)O[C@@H](CN(C)C(=O)NCCC)[C@H](C)CN([C@H](C)CO)S2(=O)=O	-10	1	0	-75	x	x	x	x
Cc1cccc(S(=O)(=O)N2CCCCN3[C@H](C2)[C@H](c2ccc(C#CC4CC4)cc2)[C@@H]3CO)c1	-16	0	x	108*	109*	98*	13	65*
